Values joined by “and” are separate entries in the source; they are usually repeats but may differ in a detail not shown here. Equal entries are not always repeated.
System: HEK-293T
Assay: Multiplex assay against HEK293T
Format: toxicity, cell-based
Settings: human
Summary of the method: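 Cells were classed with CellPathfinder machine-learning gating, first as Hoechst high-intensity objects or normal cells, then (normal cells) as healthy, pyknosed or fragmented nuclei, and finally (pyknosed cells) as mitotic or apoptotic. Staining of live cells at seeding used Hoechst33342, BioTracker Green Microtubule Cytoskeleton Dye, MitoTracker Red and Annexin V Alexa Fluor 680, with imaging on a CQ1 microscope at 37°C and 5% CO2 after compound addition. Tubulin, mitochondrial-mass and membrane-permeability phenotypes are per cents of healthy-nucleus cells.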

[1] = 12 h, 1 µM, compound concentration 1 uM
[2] = 12 h, 10 µM, compound concentration 10 uM
[3] = 24 h, 1 µM, compound concentration 1 uM
[4] = 24 h, 10 µM, compound concentration 10 uM
[5] = 48 h, 1 µM, compound concentration 1 uM
[6] = 48 h, 10 µM, compound concentration 10 uM

## CC[C@H]1OC(=O)[C@H](C)[C@@H](O[C@H]2C[C@@](C)(OC)[C@@H](O)[C@H](C)O2)[C@H](C)[C@@H](O[C@@H]2O[C@H](C)C[C@H](N(C)C)[C@H]2O)[C@@]2(C)CC(C)=C(O2)[C@H](C)[C@@H](O)[C@]1(C)O
[1]
  Population Apoptotic (%): 35% and 45%
  Population Fragmented Nuclei (%): 8% and 3%
  Population Healthy Nuclei (%): 74% and 84%
  Population Hoechst High Intensity Objects (%): 6% and 7%
  Population Membrane Permeable-Phenotype (%): 0%
  Population Mitochondria Different-Phenotype (%): 56% and 72%
  Population Mitotic Cells (%): 64% and 54%
  Population Normal (%): 93% and 92%
  Population Pyknosed Nuclei (%): 17% and 11%
  Population Tubulin-Different-Phenotype (%): 41% and 27%
  Total Cell Count: 367 and 300
[2]
  Population Apoptotic (%): 55% and 56%
  Population Fragmented Nuclei (%): 8% and 11%
  Population Healthy Nuclei (%): 71% and 72%
  Population Hoechst High Intensity Objects (%): 13% and 10%
  Population Membrane Permeable-Phenotype (%): 0%
  Population Mitochondria Different-Phenotype (%): 87% and 91%
  Population Mitotic Cells (%): 44% and 43%
  Population Normal (%): 86% and 89%
  Population Pyknosed Nuclei (%): 19% and 16%
  Population Tubulin-Different-Phenotype (%): 76% and 77%
  Total Cell Count: 383 and 217
[3]
  Population Apoptotic (%): 20% and 35%
  Population Fragmented Nuclei (%): 8%
  Population Healthy Nuclei (%): 78%
  Population Hoechst High Intensity Objects (%): 3% and 6%
  Population Membrane Permeable-Phenotype (%): 0%
  Population Mitochondria Different-Phenotype (%): 35% and 49%
  Population Mitotic Cells (%): 79% and 64%
  Population Normal (%): 96% and 93%
  Population Pyknosed Nuclei (%): 13% and 12%
  Population Tubulin-Different-Phenotype (%): 24% and 22%
  Total Cell Count: 493 and 371
[4]
  Population Apoptotic (%): 42% and 70%
  Population Fragmented Nuclei (%): 9% and 10%
  Population Healthy Nuclei (%): 75% and 71%
  Population Hoechst High Intensity Objects (%): 11% and 10%
  Population Membrane Permeable-Phenotype (%): 0%
  Population Mitochondria Different-Phenotype (%): 74% and 87%
  Population Mitotic Cells (%): 57% and 29%
  Population Normal (%): 88% and 89%
  Population Pyknosed Nuclei (%): 15% and 18%
  Population Tubulin-Different-Phenotype (%): 75% and 80%
  Total Cell Count: 499 and 254
[5]
  Population Apoptotic (%): 30% and 21%
  Population Fragmented Nuclei (%): 12%
  Population Healthy Nuclei (%): 76% and 78%
  Population Hoechst High Intensity Objects (%): 8% and 6%
  Population Membrane Permeable-Phenotype (%): 0%
  Population Mitochondria Different-Phenotype (%): 28% and 34%
  Population Mitotic Cells (%): 69% and 78%
  Population Normal (%): 91% and 93%
  Population Pyknosed Nuclei (%): 11% and 9%
  Population Tubulin-Different-Phenotype (%): 21% and 20%
  Total Cell Count: 718 and 584
[6]
  Population Apoptotic (%): 50% and 53%
  Population Fragmented Nuclei (%): 12%
  Population Healthy Nuclei (%): 74% and 75%
  Population Hoechst High Intensity Objects (%): 10% and 12%
  Population Membrane Permeable-Phenotype (%): 1% and 0%
  Population Mitochondria Different-Phenotype (%): 61% and 84%
  Population Mitotic Cells (%): 50% and 46%
  Population Normal (%): 89% and 87%
  Population Pyknosed Nuclei (%): 12% and 11%
  Population Tubulin-Different-Phenotype (%): 56% and 73%
  Total Cell Count: 671 and 300

## CC(C)(O)C(=O)N1CCN(c2ccc(C(F)(F)F)c(C3=C(c4c[nH]c5ccccc45)C(=O)NC3=O)c2)CC1
[1]
  Population Apoptotic (%): 33% and 46%
  Population Fragmented Nuclei (%): 4% and 5%
  Population Healthy Nuclei (%): 78% and 76%
  Population Hoechst High Intensity Objects (%): 8% and 7%
  Population Membrane Permeable-Phenotype (%): 0%
  Population Mitochondria Different-Phenotype (%): 43% and 58%
  Population Mitotic Cells (%): 66% and 53%
  Population Normal (%): 91% and 92%
  Population Pyknosed Nuclei (%): 16% and 17%
  Population Tubulin-Different-Phenotype (%): 28% and 30%
  Total Cell Count: 381 and 293
[2]
  Population Apoptotic (%): 51% and 72%
  Population Fragmented Nuclei (%): 4% and 3%
  Population Healthy Nuclei (%): 74% and 75%
  Population Hoechst High Intensity Objects (%): 10% and 7%
  Population Membrane Permeable-Phenotype (%): 0%
  Population Mitochondria Different-Phenotype (%): 61% and 90%
  Population Mitotic Cells (%): 48% and 27%
  Population Normal (%): 89% and 92%
  Population Pyknosed Nuclei (%): 20% and 21%
  Population Tubulin-Different-Phenotype (%): 62% and 63%
  Total Cell Count: 338 and 203
[3]
  Population Apoptotic (%): 33% and 29%
  Population Fragmented Nuclei (%): 8% and 5%
  Population Healthy Nuclei (%): 74% and 79%
  Population Hoechst High Intensity Objects (%): 5%
  Population Membrane Permeable-Phenotype (%): 0%
  Population Mitochondria Different-Phenotype (%): 32% and 48%
  Population Mitotic Cells (%): 66% and 70%
  Population Normal (%): 94%
  Population Pyknosed Nuclei (%): 17% and 14%
  Population Tubulin-Different-Phenotype (%): 19%
  Total Cell Count: 469 and 335
[4]
  Population Apoptotic (%): 45% and 66%
  Population Fragmented Nuclei (%): 6% and 2%
  Population Healthy Nuclei (%): 71%
  Population Hoechst High Intensity Objects (%): 4% and 7%
  Population Membrane Permeable-Phenotype (%): 1% and 0%
  Population Mitochondria Different-Phenotype (%): 48% and 84%
  Population Mitotic Cells (%): 54% and 34%
  Population Normal (%): 95% and 92%
  Population Pyknosed Nuclei (%): 22% and 25%
  Population Tubulin-Different-Phenotype (%): 43% and 60%
  Total Cell Count: 387 and 212
[5]
  Population Apoptotic (%): 25% and 27%
  Population Fragmented Nuclei (%): 9% and 10%
  Population Healthy Nuclei (%): 79%
  Population Hoechst High Intensity Objects (%): 2% and 5%
  Population Membrane Permeable-Phenotype (%): 0%
  Population Mitochondria Different-Phenotype (%): 21% and 29%
  Population Mitotic Cells (%): 74% and 72%
  Population Normal (%): 97% and 94%
  Population Pyknosed Nuclei (%): 10%
  Population Tubulin-Different-Phenotype (%): 14% and 15%
  Total Cell Count: 780 and 571
[6]
  Population Apoptotic (%): 54% and 78%
  Population Fragmented Nuclei (%): 8% and 9%
  Population Healthy Nuclei (%): 71%
  Population Hoechst High Intensity Objects (%): 8%
  Population Membrane Permeable-Phenotype (%): 0%
  Population Mitochondria Different-Phenotype (%): 53% and 71%
  Population Mitotic Cells (%): 45% and 21%
  Population Normal (%): 91%
  Population Pyknosed Nuclei (%): 19%
  Population Tubulin-Different-Phenotype (%): 25% and 40%
  Total Cell Count: 467 and 227

— ChEMBL document CHEMBL5724801, “EUbOPEN Chemogenomics Library - Multiplex” (2024)
